Data as given in ChEMBL document CHEMBL4613315, “Design of First-in-Class Dual EZH2/HDAC Inhibitor: Biochemical Activity and Biological Evaluation in Cancer Cells” (ACS Med Chem Lett, 2020).
One block for each compound: values may come before it. Calls of active or inactive are those of the source. No cut-off for these calls is given here.

Legend:
[1] = molecular target: T1, Histone-lysine N-methyltransferase EZH2 (Homo sapiens, UniProt Q15910); assay: Inhibition of EZH2 in human U937 cells assessed as H3K27me3 level at 50 uM in presence of vorinostat incubated for 96 hrs by Western blot analysis (reference value: 1); assay type: cell-based; settings: U-937
T1 sequence (Q15910 whole entry, looked up): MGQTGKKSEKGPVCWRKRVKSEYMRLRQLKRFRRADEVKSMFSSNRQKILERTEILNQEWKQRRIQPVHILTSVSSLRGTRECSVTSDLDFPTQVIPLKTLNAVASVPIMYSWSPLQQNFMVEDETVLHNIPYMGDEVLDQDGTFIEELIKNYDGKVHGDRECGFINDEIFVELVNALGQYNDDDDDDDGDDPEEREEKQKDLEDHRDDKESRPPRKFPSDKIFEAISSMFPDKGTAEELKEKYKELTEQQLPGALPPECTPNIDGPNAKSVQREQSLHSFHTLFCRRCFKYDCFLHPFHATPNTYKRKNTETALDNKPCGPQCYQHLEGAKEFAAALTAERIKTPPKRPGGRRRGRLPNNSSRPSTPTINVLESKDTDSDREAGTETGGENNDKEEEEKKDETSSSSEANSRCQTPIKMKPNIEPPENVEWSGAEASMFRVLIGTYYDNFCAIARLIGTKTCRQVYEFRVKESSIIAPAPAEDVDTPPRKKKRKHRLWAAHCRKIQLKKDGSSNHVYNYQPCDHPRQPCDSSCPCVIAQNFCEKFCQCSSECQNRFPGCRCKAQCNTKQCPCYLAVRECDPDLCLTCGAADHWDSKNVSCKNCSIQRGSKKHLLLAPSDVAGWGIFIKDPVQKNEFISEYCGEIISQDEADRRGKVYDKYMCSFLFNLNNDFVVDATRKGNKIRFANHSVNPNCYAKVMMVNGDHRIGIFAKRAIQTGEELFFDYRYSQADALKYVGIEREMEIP
In short: (§1)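 U937 leukemia cells given EZH2 inhibitor 50 μM together with HDAC inhibitor 0.5 μM; Western blot at 96 and 120 h for H3K27me3 or acetyl-H3, actin as loading control; densitometry normalized to loading control then to DMSO vehicle.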

[2] = system: U-937; assay: Cytotoxicity against human U937 cells assessed as combinational index measured at fraction affected value of 0.68 in presence of vorinostat at 10 uM incubated for 72 hrs by CellTiter-Glo Luminescent cell viability assay; assay type: functional
In short: (§2)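 Viability after 72 h of single-agent or combined treatment with the HDAC inhibitor (0.05–0.25 μM) and the EZH2 inhibitor. EZH2 inhibitor range: U937 5–25 μM; RH4 10–50 μM. Synergy was assessed by combination index and isobologram analysis.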

[3] = Cytotoxicity against human RH4 cells assessed as combinational index measured at fraction affected value of 0.63 in presence of vorinostat at 50 uM incubated for 72 hrs by CellTiter-Glo Luminescent cell viability assay; assay type: functional; in short: as §2
[4] = molecular target: T1, Histone-lysine N-methyltransferase EZH2; assay: Inhibition of EZH2 in human RH4 cells assessed as H3K27me3 level at 50 uM in presence of vorinostat incubated for 72 hrs by Western blot analysis (reference value: 1); assay type: cell-based
In short: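 RH4 cells co-treated with EZH2 inhibitor at 50 μM plus HDAC inhibitor at 0.15 μM; Western blot after 72 or 96 h for H3K27me3 or acetyl-tubulin, vinculin loading control; densitometry normalized to loading control then DMSO vehicle.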

[5] = system: U-937; assay: Cytotoxicity against human U937 cells assessed as reduction in cell viability at 10 uM in presence of vorinostat incubated for 72 hrs by CellTiter-Glo Luminescent cell viability assay relative to control; assay type: functional; settings: U-937, 72 h; in short: as §2
[6] = molecular target: T2, Histone deacetylase (Homo sapiens) (UniProt Q13547+O15379+Q9UBN7+Q92769+Q9UQL6+Q8WUI4+Q9BY41+Q96DB2+P56524+Q9UKV0+Q969S8); assay: Inhibition of HDAC in human U937 cells assessed as Ac-H3 level at 50 uM in presence of vorinostat incubated for 120 hrs by Western blot analysis (reference value: 1); assay type: cell-based; settings: U-937; in short: as §1
[7] = system: U-937; assay: Cytotoxicity against human U937 cells assessed as combinational index measured at fraction affected value of 0.05 in presence of vorinostat at 1 uM incubated for 72 hrs by CellTiter-Glo Luminescent cell viability assay; assay type: functional
[8] = Cytotoxicity against human RH4 cells assessed as combinational index measured at fraction affected value of 0.27 in presence of vorinostat at 10 uM incubated for 72 hrs by CellTiter-Glo Luminescent cell viability assay; assay type: functional; in short: as §2
[9] = molecular target: T1, Histone-lysine N-methyltransferase EZH2; assay: Inhibition of EZH2 in human U937 cells assessed as H3K27me3 level at 50 uM in presence of vorinostat incubated for 120 hrs by Western blot analysis (reference value: 1); assay type: cell-based; settings: U-937; in short: as §1
[10] = molecular target: T2, Histone deacetylase (Homo sapiens); assay: Inhibition of HDAC in human U937 cells assessed as Ac-H3 level at 50 uM incubated for 96 hrs by Western blot analysis (reference value: 1); assay type: cell-based; settings: U-937
[11] = Cytotoxicity against human RH4 cells assessed as reduction in cell viability at 50 uM incubated for 72 hrs by CellTiter-Glo Luminescent cell viability assay relative to control; assay type: functional; settings: Rh4, 72 h
[12] = system: U-87MG ATCC; assay: Upregulation of snail in human U87 cells at 5 to 25 uM incubated for 24 hrs by Western blot analysis; assay type: functional, cell-based
In short: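 U87 glioblastoma cells exposed for 24 h at 5, 10 and 25 μM, with DMSO vehicle as control. Snail and E-cadherin protein levels were read by Western blot, with tubulin as the loading control.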

[13] = Cell cycle arrest in human RH4 cells assessed as G0/G1 accumulation at 14 uM incubated for 72 hrs by propidium iodide staining based flow cytometry (reference value: 46.2 %); assay type: functional
[14] = Induction of apoptosis in human RH4 cells assessed as early apoptotic cells at 14 uM incubated for 72 hrs by annexin V-FITC staining based flow cytometry (reference value: 10.8 %); assay type: functional
[15] = Cell cycle arrest in human RH4 cells assessed as G2/M accumulation at 28 uM incubated for 72 hrs by propidium iodide staining based flow cytometry (reference value: 18.9 %); assay type: functional
[16] = Cell cycle arrest in human RH4 cells assessed as subG1 accumulation at 28 uM incubated for 72 hrs by propidium iodide staining based flow cytometry (reference value: 1.9 %); assay type: functional
[17] = Induction of apoptosis in human RH4 cells assessed as late apoptotic cells at 28 uM incubated for 72 hrs by annexin V-FITC staining based flow cytometry (reference value: 2.1 %); assay type: functional
[18] = system: SK-N-SH; assay: Cytotoxicity against human SK-N-SH cells assessed as reduction in cell viability incubated for 72 hrs by CellTiter-Glo Luminescent cell viability assay; assay type: functional, cell-based
In short: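 Antiproliferative IC50 after 72 h of treatment. Values are means of three independent experiments, each measured in triplicate, ± SD.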

[19] = Cell cycle arrest in human RH4 cells assessed as subG1 accumulation at 14 uM incubated for 72 hrs by propidium iodide staining based flow cytometry (reference value: 1.9 %); assay type: functional
[20] = Induction of apoptosis in human RH4 cells assessed as necrotic cells at 28 uM incubated for 72 hrs by annexin V-FITC staining based flow cytometry (reference value: 0.4 %); assay type: functional
[21] = system: U-937; assay: Induction of differentiation of human U937 cells assessed as increase in CD11b level at 25 uM incubated for 72 hrs by flow cytometry analysis; assay type: functional
In short: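 U937 cells were treated for 72 h at 10 and 25 μM, and surface CD11b expression was measured as a differentiation marker.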

[22] = system: U-937; assay: Induction of apoptosis in human U937 cells assessed as necrotic cells at 25 uM incubated for 72 hrs by annexin V-FITC staining based flow cytometry (reference value: 0.5 %); assay type: functional
[23] = system: U-87MG ATCC; assay: Upregulation of E-cadherin levels in human U87 cells at 5 to 25 uM incubated for 24 hrs by Western blot analysis; assay type: functional, cell-based
In short: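 U87 glioblastoma cells treated 24 h at 5, 10 and 25 μM with DMSO control; E-cadherin and Snail probed by Western blot, tubulin as loading control.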

[24] = system: U-937; assay: Induction of apoptosis in human U937 cells assessed as late apoptotic cells at 25 uM incubated for 72 hrs by annexin V-FITC staining based flow cytometry (reference value: 0.7 %); assay type: functional
[25] = system: U-937; assay: Induction of apoptosis in human U937 cells assessed as viable cells at 25 uM incubated for 72 hrs by annexin V-FITC staining based flow cytometry (reference value: 95.4 %); assay type: functional; settings: U-937, 72 h, read-out: Activity
[26] = Cell cycle arrest in human RH4 cells assessed as G2/M accumulation at 14 uM incubated for 72 hrs by propidium iodide staining based flow cytometry (reference value: 18.9 %); assay type: functional
[27] = Induction of apoptosis in human RH4 cells assessed as necrotic cells at 14 uM incubated for 72 hrs by annexin V-FITC staining based flow cytometry (reference value: 0.4 %); assay type: functional
[28] = system: U-937; assay: Cytotoxicity against human U937 cells assessed as reduction in cell viability incubated for 72 hrs by CellTiter-Glo Luminescent cell viability assay; assay type: functional, cell-based; settings: U-937, 72 h

fold change (FC) [1]: 1.1
fold change (FC) [4]: 0.02
fold change (FC) [6]: 0.8
fold change (FC) [9]: 0.6
fold change (FC) [10]: 1.4
SMILES: Cc1cc(C)c(CNC(=O)c2cc(C)n(-c3ccccc3)c2C)c(=O)[nH]1
CI [2]: 0.14
CI [3]: 0.54
inhibition at 10 µM [5]: 70%
CI [7]: 3.34
CI [8]: 0.64
inhibition at 50 µM [11]: > 30%

SMILES: Cc1cc(C)c(CNC(=O)c2cc(C)n(-c3cccc(NC(=O)CCCCCCC(=O)NO)c3)c2C)c(=O)[nH]1
Activity [12]: inactive
Activity [13]: 47.2%
Activity [14]: 13.8%
Activity [15]: 6.4%
Activity [16]: 28.1%
Activity [17]: 4.4%
IC50 [18]: 25 µM
Activity [19]: 3.8%
Activity [20]: 0.4%
fold change (FC) [21]: 2.7
Activity [22]: 0.3%
Activity [23]: Active
Activity [24]: 1.4%
viability at 25 µM [25]: 75%
Activity [26]: 16.1%
Activity [27]: 0.4%
IC50 [28]: 9 µM
